# CHT block = inhibits the human high affinity choline transporter; Q9GZV3; CHT-expressing cells, membrane potential dye, choline response; hits give low values; B-score at 10 µM; 310,000 tested, 0.86% active;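 active means B-score over 3 SD under the library average, and starting fluorescence ratio not unusually high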;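 further: choline stimulus applied at its EC90 after an EC20 pre-addition; B-score computed on integrated fluorescence ratio after choline addition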
# proCasp7 act = activates human procaspase-7, counter-screen for procaspase-3 activators. AID 463210. recombinant procaspase-7, Ac-DEVD-pNA absorbance 405 nm; D23A/D198A/D206A triple mutant, cannot self-cleave; scale: DMSO 0, 5 µM enzyme 100. 330,000 tested, 0.093% active. P55210. activation, % at 8.5 µM;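 active means percent activation above the screen-wide mean plus 3 SD, cut at about 25% in these data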
# Target sequence (P55210 whole entry D23A/D198A/D206A): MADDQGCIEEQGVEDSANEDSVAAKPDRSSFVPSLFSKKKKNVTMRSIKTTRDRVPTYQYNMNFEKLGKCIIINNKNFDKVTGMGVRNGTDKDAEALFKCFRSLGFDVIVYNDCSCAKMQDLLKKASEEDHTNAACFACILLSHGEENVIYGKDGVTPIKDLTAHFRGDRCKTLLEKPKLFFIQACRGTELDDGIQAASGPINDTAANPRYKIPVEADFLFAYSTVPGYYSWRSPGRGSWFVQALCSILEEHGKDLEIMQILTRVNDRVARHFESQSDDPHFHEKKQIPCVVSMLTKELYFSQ
#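 Assay system – Uncleavable procaspase-7 mutant enzyme · Quantity – 2 µM procaspase-7 mutant as dispensed · Times – 1 h preincubation, 2 h reaction · Dosing – single nominal 8.5 µM compound dose, 0.8% DMSO final · Buffer or medium – Zinc-free 50 mM HEPES buffer, pH 7.4, with NaCl and Triton X-100 · Detection – Epi-absorbance of released pNA at 405 nm, two timepoints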
# procasp3 activ = activators of human procaspase-3 | recombinant procaspase-3 D3A, Ac-DEVD-pNA absorbance 405 nm | activation, % at 8.5 µM | 330,000 tested, 0.11% active | AID 463141;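 active means activation above the mean of all tested compounds plus 3 SD, cut at about 21% in these data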;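 further: 0% = DMSO alone and 100% = DMSO wells spiked with extra 5 µM PC-3 D3A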
# Target sequence (P42574 whole entry D9A/D28A/D175A): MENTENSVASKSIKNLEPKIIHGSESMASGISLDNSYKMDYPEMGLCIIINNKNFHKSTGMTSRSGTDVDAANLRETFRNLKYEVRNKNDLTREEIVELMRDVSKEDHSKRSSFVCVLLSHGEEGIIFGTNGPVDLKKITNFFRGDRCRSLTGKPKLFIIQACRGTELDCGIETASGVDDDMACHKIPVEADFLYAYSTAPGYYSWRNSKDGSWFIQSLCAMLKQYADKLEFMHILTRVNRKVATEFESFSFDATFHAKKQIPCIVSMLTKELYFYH
#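 Test system: Procaspase-3 D3A mutant; medium: Zinc-free HEPES/NaCl buffer with 0.01% Triton X-100 at pH 7.4; reagent: DEVD-pNA substrate; doses: one concentration, 8.5 µM nominal, 0.8% DMSO; times: 1 h preincubation plus 2 h reaction at 25 °C; signal: Epi-absorbance at 405 nm of released p-nitroaniline, 0 and 120 min; replicates: singlicate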
# CHT PAM = human CHT allosteric activation; AID 488977; B-score at 10 µM; CHT-expressing cells, membrane potential dye, choline EC20; hits give high values; LV-AA mutant CHT in HEK293 cells; 310,000 tested, 0.49% active;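 active means initial fluorescence not abnormally high and integrated response B-score, plate-corrected, over 3 SD above library mean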
# CHT activ conf = human CHT activation, confirmatory screen. shares compounds with CHT PAM. CHT-expressing cells, membrane potential dye fluorescence (FDSS); % of choline EC20–EC90 response window; HEK293 expressing CHT LV-AA mutant; choline added at its EC20. activation, % at 10 µM. 2,500 tested, 91% active;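 active means primary screen active, with duplicate mean activation above negative control mean plus 3 SD, cut at about 11% in these data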
# HEK293 MP dye = activity in parental HEK293 cells lacking CHT | shares compounds with CHT PAM | membrane potential dye fluorescence (FDSS); measured after EC20 choline addition | ratio readout change at 10 µM, hits read low | 2,500 tested, 62% active;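 active means duplicate-averaged ratio beyond 3 SD from buffer wells, up or down, though filed actives are nearly all decreases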
# * hit, by the source's call; i = inactive; x = no result given. Sampled rows, rich in hits. Any-hit rate of the full collection: about 1.3%.
SMILES,CHT block,proCasp7 act,procasp3 activ,CHT PAM,CHT activ conf,HEK293 MP dye
Cc1ccc(CNC(=O)c2ccc(CNc3c(N4CCCC4)c(=O)c3=O)cc2)cc1,i,1,14,i,x,x
COc1cccc(NC(=O)C2CCN(S(=O)(=O)c3ccc4c(c3)C(C)(C)C(=O)N4C)CC2)c1,i,-2,7,i,x,x
CC(C)CCn1c(Oc2ccc(Cl)cc2)nc2c1c(=O)n(C)c(=O)n2C,i,9,-4,i,25*,i
O=C(OCCc1cc2ccccc2c(=O)o1)c1cccc(Br)c1,x,0,7,x,x,x
CN(C)CCCn1c2c(c(SCC(=O)Nc3ccc4c(c3)OCCO4)nc1=O)CCC2,i,6,0,i,x,x
CCOC(=O)/C(C#N)=C/c1c(N2CCN(c3ccccc3)CC2)nc2ccccn2c1=O,i,-9,-2,i,x,x
CCCc1nc2c(C)ccc(C)c2c(N)c1CC,i,12,0,i,55*,-52*
COc1ccc(NC(=O)Nc2ccc3c(c2)CC(=O)N([C@H](C)CO)C[C@H](C)[C@H](CN(C)Cc2ccc(C(=O)O)cc2)O3)cc1,x,7,7,x,x,x
CCc1cccc(CC)c1-n1c(SCC(=O)N2CCc3ccccc3C2)nnc1-c1cccnc1,i,4,-11,i,8,i
Cc1noc(C)c1NC(=O)N(C)C[C@H]1Oc2c(NC(=O)Nc3ccc4c(c3)OCO4)cccc2C(=O)N([C@H](C)CO)C[C@@H]1C,x,-10,3,x,x,x
CCN1CCN(CC(=O)c2c(C)n(C)c3ccc(OC)cc23)CC1,i,5,10,i,53*,-33*
O=C(CSc1ccccc1)NCc1ccccc1,i,1,3,i,x,x
CC(=O)N1CCN(c2ccc(NC(=O)c3ccc4c(c3)OCCO4)cc2)CC1,i,-1,-3,i,x,x
Cc1nc(C)c(-c2csc(Nc3cccnc3)n2)s1,i,2,1,i,35*,-34*
CC(=O)c1ccc2c(c1)N(CCCN1CCC(CCO)CC1)c1ccccc1S2,i,-1,-4,9.1*,46*,-49*
CCOC(=O)Cn1c2c(c(=N)c3c1CCC3)CCCC2,i,2,-9,i,42*,-34*
O=C(Nc1ccc(-n2cnnn2)cc1)C1CCCCC1,i,-14,0,9.1*,35*,-33*
Cc1c2c(n3c(nc4ccccc43)c1C#N)N(CCN(C)C)CC2,i,-8,-8,7.1*,42*,-70*
Cc1nc(SCC(=O)Nc2ccccc2Cl)oc1C,i,2,-3,i,x,x
CC(C(=O)NC(N)=O)N1C(=O)NC(c2ccccc2)(c2ccccc2)C1=O (stereo unspecified),i,-7,-6,i,x,x
O=C(Nc1nc2nccc(-c3ccccc3)n2n1)c1ccccc1,i,9,1,i,x,x
COc1ccc(-c2c(-c3cc(OC)c(OC)c(OC)c3)noc2C)cn1,i,1,-1,6.7*,33*,i
C(=N\NC1=NCCN1)/c1ccncc1,i,5,6,6.4*,54*,-54*
CC1=C(C(=O)c2ccccc2)C(c2ccc(N3CCOCC3)cc2)NC(=O)N1 (stereo unspecified),i,-5,1,i,x,x
Cc1nn(C)c(Oc2cccc(Cl)c2)c1C(=O)Nc1ccc(F)cc1F,i,11,-1,i,30*,i
SMILES,CHT block,proCasp7 act,procasp3 activ,CHT PAM,CHT activ conf,HEK293 MP dye
CC(C)CCNC(=O)/C=C/c1ccc(Br)cc1,i,2,6,i,25*,i
CCC(C)(C)n1nnnc1C(c1cccc(C#N)c1)N1CCN(c2cccc(C)c2C)CC1 (stereo unspecified),i,4,5,i,26*,i
CCCCn1c(N)c(N(CC)C(=O)C(c2ccccc2)c2ccccc2)c(=O)[nH]c1=O,i,0,4,i,x,x
COc1ccc(C(CNC(=O)c2oc3ccc(OC)cc3c2C)N2CCCC2)cc1 (stereo unspecified),i,2,0,i,x,x
Cc1ccc(-n2cccn2)c(CN2CCCC(CNC(=O)c3ccc(F)cc3)C2)c1 (stereo unspecified),i,3,4,i,39*,i
COc1ccc(C)cc1Nc1c2c(nc3ccccc13)CCC2,i,3,3,6.8*,36*,-27*
CCOC(=O)C1=C(N)OC2=C(C(=O)CC(C)(C)C2)C1c1ccc(C)s1 (stereo unspecified),i,-6,-3,i,x,x
COc1ccc(-n2c(-c3ccc(Br)cc3)c[n+]3c2SC(C)C3)cc1 (stereo unspecified),i,1,-3,i,36*,-52*
COc1ccc(N)c2c1C(=O)c1ccccc1C2=O,i,0,-7,7.4*,48*,-54*
CCN(CC)c1ccc(-c2nnc(SCC(=O)N(CCOC)c3c(N)n(CC(C)C)c(=O)[nH]c3=O)o2)cc1,i,5,3,i,x,x
Cc1cccc(CCN(C(=O)c2csnn2)C(C(=O)NC2CCCC2)c2ccco2)c1 (stereo unspecified),i,2,-11,i,x,x
CCN1CCN(c2nc(-c3cccs3)nc3ccccc23)CC1,i,8,2,7.1*,43*,-40*
O=C(NCCCN1CCOCC1)c1cccc(NC(=O)c2ccccc2)c1,i,-3,3,i,x,x
COc1cc(C)c(CN2CCN(C(C)C(=O)NC(C)c3ccccc3)CC2)cc1OC (stereo unspecified),i,3,-9,i,x,x
Cc1ccc(N(C(=O)c2csnn2)C(C(=O)NCc2ccccc2)c2ccccn2)cc1 (stereo unspecified),i,-6,-4,i,x,x
Cc1ccnc(NC(=O)CCC2CCCCC2)c1,i,-2,6,i,27*,i
Clc1ccccc1-c1nn2c(-c3ccccn3)nnc2s1,i,2,-5,i,43*,-38*
O=C(Nc1nc2ccccc2n1CCN1CCCCC1)c1ccco1,i,0,2,8.1*,29*,-41*
CCCCC(=O)Oc1c(S(=O)(=O)c2ccccc2)c(C)nn1C(C)(C)C,i,7,6,i,x,x
COc1ccc(C(=O)c2coc3ccc(O)c(CN4CCOCC4)c23)cc1,i,1,5,i,18*,i
O=C(O)C1NCCc2ccccc21 (stereo unspecified),i,4,8,i,8,i
